Series [1] deals with Trypanosoma brucei rhodesiense. As to the kind of experiment: Antitrypanosomal activity against Trypanosoma brucei rhodesiense STIB900 trypomastigotes infected in NMRI mouse assessed as survival and aparasitemic condition at 10 mg/kg, ip administered from day 3 to day 6 postinfection measured after 60 days postinfection. Type of series: functional, organism-based. Details: dose 10 mg/kg. The method in brief: (§1)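 STIB900 acute mouse model with 4 mice per group. Compound in DMSO diluted with water to a final 10% DMSO, given intraperitoneally once daily for four days. An infected, untreated control group was included. Tail blood checked for parasitemia until day 60. Mice alive and aparasitemic at day 60 counted as cured; deaths recorded for mean survival time.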

A further series deals with Leishmania donovani. As to the kind of experiment: Antiprotozoal activity against Leishmania donovani MHOM/SD/62/1S-CL2D axenic amastigotes after 72 hrs. Type of series: functional, organism-based. The method in brief: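 L. donovani axenic amastigotes, adapted from promastigotes and grown in amastigote medium at 37 °C. 6 × 10⁴ parasites per well with 2-fold compound dilutions (DMSO ≤1%), incubated 72 h at 37 °C in humidified 5% CO₂. Growth read by tetrazolium (CellTiter) absorbance at 490 nm. IC50 from a four-parameter dose-response fit. Average of duplicate determinations.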

Series [2] concerns Trypanosoma brucei rhodesiense. The experiment in a line: Antitrypanosomal activity against Trypanosoma brucei rhodesiense STIB900 trypomastigotes infected in NMRI mouse assessed as mouse survival at 10 mg/kg, ip administered from day 3 to day 6 postinfection. It is filed as functional. The note with it: route intraperitoneal. The method in brief: (§2)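 STIB900 acute mouse model. Dosing was intraperitoneal, daily for four days, in DMSO diluted with water to 10% final DMSO. An infected untreated control group was kept. Tail blood was checked for parasitemia to day 60, and deaths were recorded to give mean survival days. Mice surviving and aparasitemic at day 60 counted as cured.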

The subject of series [3] is Trypanosoma brucei rhodesiense. The experiment in a line: Antiprotozoal activity against Trypanosoma brucei rhodesiense STIB900 trypomastigotes after 70 hrs by alamar blue assay. It is filed as functional, organism-based. The essentials:
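Bloodstream forms, 2000 per well, in MEM with Earle's salts plus 0.2 mM 2-mercaptoethanol, 1 mM pyruvate, 0.5 mM hypoxanthine and 15% heat-inactivated horse serum. Exposed to serial dilutions (DMSO ≤1%) for 70 h at 37 °C in 5% CO₂. Resazurin then added for a further 2-6 h. IC50 from sigmoidal curves; two independent runs in duplicate.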

Series [4] is described as follows: Selectivity index, ratio of IC50 for rat L6 cells to IC50 for Leishmania donovani MHOM/SD/62/1S-CL2D axenic amastigotes. Type of series: toxicity, cell-based. The note with it: read-out: Ratio IC50. The essentials:
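Amastigotes: 6 × 10⁴ parasites/well with 2-fold dilutions, 72 h at 37 °C in 5% CO2. Growth read by tetrazolium CellTiter absorbance at 490 nm; IC50 from a four-parameter dose-response fit.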

Another series concerns Plasmodium falciparum. The experiment in a line: Antiprotozoal activity after 48 hrs against chloroquine-resistant Plasmodium falciparum K1 infected erythrocytes by [3H]hypoxanthine uptake. Type of series: functional, organism-based. The essentials:
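Erythrocytic stages in infected human red cells (hematocrit 1.25%, parasitemia 0.3%) in supplemented RPMI 1640 with Albumax II. Serial dilutions incubated at 37 °C in 93% N2/4% CO2/3% O2. [3H]-hypoxanthine (0.5 µCi/well) added at 48 h, then 24 h more. Incorporation counted by scintillation. IC50 from sigmoidal curves; two independent runs in duplicate.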

For another series, the system named is L6. As to the kind of experiment: Cytotoxicity against rat L6 cells after 70 hrs by alamar blue assay. As to conditions: L6, 70 h. It is filed as cell-based. The essentials: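 L6 rat myoblasts, 4000 per well, in RPMI 1640 with 2 mM L-glutamine, HEPES, NaHCO₃ and 10% FBS. Exposed to serial dilutions (DMSO ≤1%) for 70 h at 37 °C in humidified 5% CO₂. Resazurin then added for 2-3 h; fluorescence read at ex 536/em 588 nm. IC50 from sigmoidal curves; two independent runs in duplicate.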
Background: The colour change of resazurin is a common sign of viable cells or microbes.

A short description of series [5]: Selectivity index, ratio of IC50 for rat L6 cells to IC50 for chloroquine-resistant Plasmodium falciparum K1. It is filed as toxicity, cell-based. As to conditions: read-out: Ratio IC50. The essentials:
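Ratio of L6 IC50 to K1 IC50. L6 cells: Alamar blue assay after 70 h, 37 °C. K1: [3H]-hypoxanthine incorporation in infected red cells over 48 + 24 h at 37 °C under low O2. IC50s from sigmoidal curves, two independent runs in duplicate.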

Series [6] can be described thus: Selectivity index, ratio of IC50 for rat L6 cells to IC50 for Trypanosoma brucei rhodesiense STIB900 trypomastigotes. Type of series: toxicity, cell-based. The note with it: read-out: Ratio IC50. The essentials: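 Ratio of L6 IC50 to STIB900 IC50. L6 cells: 4000/well in RPMI 1640 with 10% FBS, 70 h at 37 °C. Bloodstream forms: 2000/well in supplemented MEM with 15% horse serum, 70 h at 37 °C. Both read by Alamar blue fluorescence; IC50s from sigmoidal curves, two independent runs in duplicate.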

Series [7] concerns Trypanosoma brucei rhodesiense. The experiment in a line: Antitrypanosomal activity against Trypanosoma brucei rhodesiense STIB900 trypomastigotes infected in NMRI mouse assessed as mouse survival at 20 mg/kg, ip administered from day 3 to day 6 postinfection. As to conditions: route intraperitoneal. It is filed as functional. The method in brief:
as §2

In series [8] the test system is Trypanosoma brucei rhodesiense. As to the kind of experiment: Antitrypanosomal activity against Trypanosoma brucei rhodesiense STIB900 trypomastigotes infected in NMRI mouse assessed as survival and aparasitemic condition at 20 mg/kg, ip administered from day 3 to day 6 postinfection measured after 60 days postinfection. Type of series: functional, organism-based. Details: dose 20 mg/kg. The method in brief: as §1

Another series deals with Mus musculus. As to the kind of experiment: Toxicity in NMRI mouse infected with Trypanosoma brucei rhodesiense STIB900 trypomastigotes at 20 mg/kg, ip administered from day 3 to day 6 postinfection. Type of series: organism-based. Details: dose 20 mg/kg, route intraperitoneal. The note with it: in vivo.
For series [9], the system named is Trypanosoma brucei rhodesiense. As to the kind of experiment: Antitrypanosomal activity against Trypanosoma brucei rhodesiense STIB900 trypomastigotes infected in NMRI mouse assessed as mouse survival at 1 mg/kg, ip administered from day 3 to day 6 postinfection. Type of series: functional. As to conditions: route intraperitoneal.
Series [10] concerns Trypanosoma brucei rhodesiense. The experiment in a line: Antitrypanosomal activity against Trypanosoma brucei rhodesiense STIB900 trypomastigotes infected in NMRI mouse assessed as survival and aparasitemic condition at 2 mg/kg, ip administered from day 3 to day 6 postinfection measured after 60 days postinfection. Type of series: functional, organism-based. The arrangement: dose 2 mg/kg.

Series [11] has as its system Trypanosoma brucei rhodesiense. As to the kind of experiment: Antitrypanosomal activity against Trypanosoma brucei rhodesiense STIB900 trypomastigotes infected in NMRI mouse assessed as mouse survival at 2 mg/kg, ip administered from day 3 to day 6 postinfection. Type of series: functional. The note with it: route intraperitoneal.
The subject of series [12] is Trypanosoma brucei rhodesiense. As to the kind of experiment: Antitrypanosomal activity against Trypanosoma brucei rhodesiense STIB900 trypomastigotes infected in NMRI mouse assessed as survival and aparasitemic condition at 8 mg/kg, ip administered from day 3 to day 6 postinfection measured after 60 days postinfection. Type of series: functional, organism-based. Details: dose 8 mg/kg.

Series [13] relates to Trypanosoma brucei rhodesiense. As to the kind of experiment: Antitrypanosomal activity against Trypanosoma brucei rhodesiense STIB900 trypomastigotes infected in NMRI mouse assessed as mouse survival at 8 mg/kg, ip administered from day 3 to day 6 postinfection. The note with it: route intraperitoneal. Type of series: functional.

Active and inactive are the calls of the source. The calls are words filed in the database; no cut-off is given here.

On to `COc1cc(C2=NCCN2)ccc1OCCCCCOc1ccc(C2=NCCN2)cc1OC.Cl.Cl`, for which the result in [1] was inactive. The concentration for half-maximal inhibition (IC50) in the series on Leishmania donovani was 36.3 µM; in [3] it was 0.04 µM; with Plasmodium falciparum, 0.019 µM; with L6 it was above 158 µM. For the same molecule, the Survival in series [2] is above 31.8 days. Further, the selectivity ratio in [4] was above 4; in series [5], above 8320; in [6], above 3950.

For `Cl.Cl.N=C(N)c1cccc(OCCCCOc2cccc(C(=N)N)c2)c1`, the outcome in series [1] was inactive. The IC50 was determined as 4.46 µM with Leishmania donovani, 0.056 µM in series [3], 0.021 µM in the series on Plasmodium falciparum and 16 µM in the series with L6. For the same molecule, the Survival is 20 days in series [2] and above 43 days in series [7]. In addition, the selectivity ratio was 4 in series [4], 762 in series [5] and 286 in series [6].

For `Cl.Cl.Cl.Cl.N=C(N)c1ccc(OCCCCOc2ccc(C(=N)N)cc2Cl)c(Cl)c1`, the result in [1] was inactive. The IC50 in the series on Leishmania donovani turned out to be 2.13 µM; in [3], 0.042 µM; in the series on Plasmodium falciparum, 0.019 µM; with L6, 10.9 µM. Moreover, the Survival in series [2] was 22 days; in [7] it was above 41.5 days. Further, the selectivity ratio in [4] came out at 5; in [5] it was 574; in [6] it was 260.

On to `CCOC(=O)c1cc(C(=N)NC(C)C)ccc1OCCCCCOc1ccc(C(=N)NC(C)C)cc1C(=O)OCC.Cl.Cl`, for which the outcome in series [8] was inactive. The IC50 was 55.9 µM with Leishmania donovani, 0.051 µM in series [3], 0.013 µM with Plasmodium falciparum and above 140 µM in the series with L6. For the same molecule, in the series with Mus musculus, the Activity result is on record as “Toxic”. The selectivity ratio in [4] is 2; in series [5], above 10800; in series [6], above 2740. For the same molecule, the Survival in series [7] is 5.5 days.

For the molecule `Nc1nc(N)nc(Nc2ccc([As]3SCC(CO)S3)cc2)n1` (configuration not stated) [MELARSOPROL], the Survival in [9] is above 51.5 days; in [11], above 60 days; in [13], above 60 days. Also, the result in [10] and in series [12] was Active.

Consider `COc1cc(C2=NCCN2)ccc1OCCCCOc1ccc(C2=NCCN2)cc1OC.Cl.Cl`, for which the result in series [1] was inactive. The IC50 in the series with Leishmania donovani was 38.9 µM; in series [3] it was 0.068 µM; in the series on Plasmodium falciparum, 0.02 µM; in the series with L6 it was above 164 µM. Besides, the Survival in [2] amounted to 18.3 days. The selectivity ratio is above 4 in series [4], above 8200 in series [5] and above 2410 in series [6].

In the case of `COc1cc(C(=N)N)ccc1OCCCCOc1ccc(C(=N)N)cc1OC.Cl.Cl`, the result in [1] was inactive. In addition, the IC50 with Leishmania donovani is 38.1 µM; in series [3], 0.27 µM; in the series on Plasmodium falciparum it was 0.044 µM; in the series with L6, above 187 µM. Besides, the Survival in series [2] was 17.5 days. Besides, the selectivity ratio was above 5 in series [4], above 4250 in [5] and above 693 in series [6].

On to `Cl.Cl.c1cc(C2=NCCN2)ccc1OCCCOc1ccc(C2=NCCN2)cc1`, for which the result in series [1] was inactive. The IC50 was determined as 2.88 µM in the series with Leishmania donovani, 0.11 µM in series [3], 0.01 µM in the series with Plasmodium falciparum and 75.3 µM in the series with L6. Besides, the figures for the Survival in series [2] and in [7] were 22.8 days and above 51 days, respectively. Moreover, the selectivity ratio in [4] amounted to 26; in series [5], 7530; in series [6], 685.

As usually defined, the IC50 is the concentration that inhibits the measured activity by half.

The values above are taken from ChEMBL document CHEMBL1153346, “Structure-activity study of pentamidine analogues as antiprotozoal agents” (J Med Chem, 2009).
